Data published in ChEMBL document CHEMBL1150195, “The 1990 United States-Japan seminar on bioorganic marine chemistry, meeting report” (J Nat Prod, 1991).
In brackets after ≈: the same amount, converted by molar mass.

Assays:
[1] = test system: P388; assay: In vivo antitumor activity against mouse P388 cells at 0.125 mg/kg relative to control; assay type: functional
[2] = test system: Candida albicans; assay: Antifungal activity against Candida albicans in presence of 50 ppm ergosterol; assay type: functional
In short: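 Candida albicans screened first by conventional agar disk diffusion. Samples active against C. albicans but not Escherichia coli were retested on agar-tryptic broth plates supplemented with ergosterol at 0–100 ppm. The assay picks out antifungal activity that depends on binding to membrane ergosterol.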

[3] = Inhibition of protein phosphatase 2A
[4] = test system: L1210; assay: Cytotoxicity against mouse L1210 cells at 0.1 ug/ml; assay type: functional
[5] = test system: HCT-116; assay: Cytotoxicity against human HCT116 cells; assay type: functional, cell-based
[6] = test system: B16; assay: Cytotoxicity against mouse B16 cells; assay type: functional, cell-based
[7] = test system: KB; assay: Cytotoxicity against human KB cells; assay type: functional, cell-based
[8] = test system: Melanoma cell; assay: In vivo antitumor activity against human melanoma cells xenografted in mouse at 160 ug/kg//injection relative to control; assay type: functional
[9] = test system: Leukemia cell; assay: In vivo antitumor activity against human leukemia cells xenografted in mouse at 160 ug/kg/injection relative to control; assay type: functional

`C/C=C\[C@H](C)[C@H]1O[C@@]1(C)[C@@H](O)[C@H]1COC(=O)[C@H](O)[C@@H](OC)[C@H](C)C(=O)[C@H](C)[C@@H](O)/C(C)=C/[C@H](C)C(=O)CC[C@@H](C)C1=O` showed a T/C [1] of 190%.

`C[C@@H]1[C@H](O)[C@@H](C)/C=C/C=C/C=C/C=C/C=C/C=C/C=C/[C@H](O[C@@H]2O[C@H](C)[C@@H](O)[C@H](N)[C@@H]2O)C[C@@H]2O[C@](O)(C[C@@H](O)C[C@@H](O)[C@H](O)CC[C@@H](O)C[C@@H](O)CC(=O)O[C@H]1C)C[C@H](O)[C@H]2C(=O)O` [AMPHOTERICIN B] showed an Activity [2] of 50%.

For `COC[C@@H]([C@H](O)[C@H](O)C(=O)NCC[C@H](C)c1nc(/C=C/C[C@@H]2O[C@]3(C[C@@H](O)[C@@H]2C)O[C@H]([C@H](C[C@H](O)[C@H](C)[C@H](O)[C@H](C)/C=C(C)/C(C)=C/C=C/C(C)=C\C#N)OC)[C@H](OP(=O)(O)O)C3(C)C)co1)N(C)C` [CALYCULIN A], the IC50 [3] was 0.9 nM.

In the case of `COC[C@@H]([C@H](O)[C@H](O)C(=O)NCC[C@H](C)c1nc(/C=C/C[C@@H]2O[C@]3(C[C@@H](O)[C@@H]2C)O[C@H]([C@H](C[C@H](O)[C@H](C)[C@H](O)[C@H](C)/C=C(C)/C(C)=C/C=C/C(C)=C/C#N)OC)[C@H](OP(=O)(O)O)C3(C)C)co1)N(C)C` [CALYCULIN B], the IC50 [3] is reported as 0.9 nM.

Work on `COC[C@@H]([C@H](O)[C@H](O)C(=O)N[C@H](C)C[C@H](C)c1nc(/C=C/C[C@@H]2O[C@]3(C[C@@H](O)[C@@H]2C)O[C@H]([C@H](C[C@H](O)[C@H](C)[C@H](O)[C@H](C)/C=C(C)/C(C)=C/C=C/C(C)=C/C#N)OC)[C@H](OP(=O)(O)O)C3(C)C)co1)N(C)C` [CALYCULIN D] yielded an IC50 [3] of 0.9 nM.

For `COC[C@@H]([C@H](O)[C@H](O)C(=O)NCC[C@H](C)c1nc(/C=C/C[C@@H]2O[C@]3(C[C@@H](O)[C@@H]2C)O[C@H]([C@H](C[C@H](O)[C@H](C)[C@H](O)[C@H](C)/C=C(C)/C(C)=C\C=C\C(C)=C/C#N)OC)[C@H](OP(=O)(O)O)C3(C)C)co1)N(C)C` [CALYCULIN E], the IC50 [3] was 0.9 nM.

`COC[C@@H]([C@H](O)[C@H](O)C(=O)NCC[C@H](C)c1nc(/C=C/C[C@@H]2O[C@]3(C[C@@H](O)[C@@H]2C)O[C@H]([C@H](C[C@H](O)[C@H](C)[C@H](O)[C@H](C)/C=C(C)/C(C)=C\C=C\C(C)=C\C#N)OC)[C@H](OP(=O)(O)O)C3(C)C)co1)N(C)C` [CALYCULIN F] showed an IC50 [3] of 0.9 nM.

With `COC[C@@H]([C@H](O)[C@H](O)C(=O)N[C@H](C)C[C@H](C)c1nc(/C=C/C[C@@H]2O[C@]3(C[C@@H](O)[C@@H]2C)O[C@H]([C@H](C[C@H](O)[C@H](C)[C@H](O)[C@H](C)/C=C(C)/C(C)=C\C=C\C(C)=C/C#N)OC)[C@H](OP(=O)(O)O)C3(C)C)co1)N(C)C` [CALYCULIN G] the IC50 [3] was 0.9 nM.

Compound `COC[C@@H]([C@H](O)[C@H](O)C(=O)N[C@H](C)C[C@H](C)c1nc(/C=C/C[C@@H]2O[C@]3(C[C@@H](O)[C@@H]2C)O[C@H]([C@H](C[C@H](O)[C@H](C)[C@H](O)[C@H](C)/C=C(C)/C(C)=C\C=C\C(C)=C\C#N)OC)[C@H](OP(=O)(O)O)C3(C)C)co1)N(C)C` [CALYCULIN H] has an IC50 [3] of 0.9 nM.

Work on `COC[C@@H]([C@H](O)[C@H](O)C(=O)N[C@H](C)C[C@H](C)c1nc(/C=C/C[C@@H]2O[C@]3(C[C@@H](O)[C@@H]2C)O[C@H]([C@H](C[C@H](O)[C@H](C)[C@H](O)[C@H](C)/C=C(C)/C(C)=C/C=C/C(C)=C\C#N)OC)[C@H](OP(=O)(O)O)C3(C)C)co1)N(C)C` [CALYCULIN] yielded an IC50 [3] of 0.9 nM.

Compound `CC[C@H]1CCCC[C@@]2(C[C@@H]3CC[C@@H]4[C@H](C(=O)OCCCCCCCCCCCCCCCC(=O)N(CCCN)C[C@@H](O)CCN)[C@]5(CCC[C@@H](C)O5)N=C(N2)N34)O1` [CRAMBESCIDIN 800] has an Activity [4] of 98%.

Compound `CC[C@H]1CCCC[C@@]2(C[C@@H]3CC[C@]4(O)[C@H](C(=O)OCCCCCCCCCCCCCCCC(=O)N(CCCN)C[C@@H](O)CCN)[C@]5(CCC[C@@H](C)O5)N=C(N2)N34)O1` [CRAMBESCIDIN 816] has an Activity [4] of 98%.

For `CC[C@@H]1CCCC[C@]2(C[C@H]3CCC4(O)C(C(=O)OCCCCCCCCCCCCCCCCC(=O)N(CCCN)CC(O)CCN)[C@@]5(CCC[C@H](C)O5)N=C(N2)N34)O1` (stereo partly drawn) [CRAMBESCIDIN 830], the Activity [4] was 98%.

`CC[C@@H]1CCCC[C@]2(C[C@H]3CCC4(O)C(C(=O)OCCCCCCCCCCCCCCCCCC(=O)N(CCCN)CC(O)CCN)[C@@]5(CCC[C@H](C)O5)N=C(N2)N34)O1` (stereo partly drawn) [CRAMBESCIDIN 844] gave an Activity [4] of 98%.

With `[H][C@]12Nc3c4cccc3[C@]13C1=C(N=C(O1)[C@H](C(C)C)NC(=O)[C@@H](NC(=O)[C@@H](O)C(C)C)Cc1ccc(c3c1)O2)c1nc(Cl)c(o1)-c1c(Cl)[nH]c2cccc-4c12` [DIAZONAMIDE A] the IC50 [5] was under 0.015 µg/mL and the IC50 [6] was under 0.015 µg/mL.

For `CO/N=C/CCCCCCC[C@@H](C)CCCCCCCCCCc1cccnc1` [IKIMINE A], the IC50 [7] was 5 µg/mL (≈ 12.4 µM).

Work on `CO[C@H]1C[C@H](CC[C@H](C)[C@H](O)[C@H](C)[C@H]2OC(=O)/C=C/C(C)=C/C[C@H](O)C[C@@H]3CCC[C@H](C[C@H](OC)[C@@H](C)[C@@H](O)C[C@@H](O)[C@H](C)[C@H](O)[C@@H](C)[C@H]([C@@H](C)CC[C@H]4C[C@H](OC)C[C@H](C)O4)OC(=O)/C=C/C(C)=C/C[C@H](O)C[C@@H]4C=CC[C@H](C[C@H](OC)[C@@H](C)[C@@H](O)C[C@@H](O)[C@@H]2C)O4)O3)O[C@@H](C)C1` [ISOSWINHOLIDE A] yielded an IC50 [7] of 1.1 µg/mL (≈ 0.79 µM).

Compound `CC[C@H](C)[C@H]1NC(=O)[C@@H](NC(=O)[C@@H](CC(C)C)N(C)C(=O)[C@@H]2CCCN2C(=O)C(C)=O)[C@@H](C)OC(=O)[C@H](Cc2ccc(OC)cc2)N(C)C(=O)[C@@H]2CCCN2C(=O)[C@H](CC(C)C)NC(=O)[C@@H](C)C(=O)[C@H](C(C)C)OC(=O)C[C@@H]1O` [PLITIDEPSIN] has a T/C [8] of 218% and a T/C [9] of 210%.

Compound `CO[C@@H]1C[C@@H](O)C[C@@H](O)[C@H](C)[C@@H]([C@@H](C)[C@@H](O)[C@@H](C)CC[C@H]2C[C@H](OC)C[C@H](C)O2)OC(=O)/C=C/C(C)=C/C[C@H](O)C[C@@H]2C=CC[C@H](C[C@H](OC)[C@@H](C)[C@@H](O)C[C@@H](O)[C@H](C)[C@@H]([C@@H](C)[C@@H](O)[C@@H](C)CC[C@H]3C[C@H](OC)C[C@H](C)O3)OC(=O)/C=C/C(C)=C/C[C@H](O)C[C@@H]3CCC[C@H](C1)O3)O2` [SWINHOLIDE B] has an IC50 [7] of 0.04 µg/mL (≈ 0.029 µM).

`CO[C@H]1C[C@H](CC[C@H](C)[C@H](O)[C@H](C)[C@H]2OC(=O)/C=C/C(C)=C/C[C@H](O)C[C@@H]3C=CC[C@@H](C[C@H](OC)[C@@H](C)[C@@H](O)C[C@@H](O)[C@H](C)[C@@H]([C@@H](C)[C@@H](O)[C@@H](C)CC[C@H]4C[C@H](OC)C[C@H](C)O4)OC(=O)/C=C/C(C)=C/C[C@H](O)C[C@@H]4C=CC[C@@H](C[C@H](OC)[C@@H](C)[C@@H](O)C[C@@H](O)[C@@H]2C)O4)O3)O[C@@H](C)C1` [Swinholide A] showed an IC50 [7] of 0.04 µg/mL (≈ 0.0288 µM).

`CO[C@H]1C[C@H](CC[C@H](C)[C@H](O)[C@H](C)[C@H]2OC(=O)/C=C/C(C)=C/C[C@H](O)C[C@@H]3CCC[C@H](C[C@H](OC)[C@@H](C)[C@@H](O)C[C@@H](O)[C@H](C)[C@@H]([C@@H](C)[C@@H](O)[C@@H](C)CC[C@H]4C[C@H](O)C[C@H](C)O4)OC(=O)/C=C/C(C)=C/C[C@H](O)C[C@@H]4C=CC[C@H](C[C@H](OC)[C@@H](C)[C@@H](O)C[C@@H](O)[C@@H]2C)O4)O3)O[C@@H](C)C1` [swiholide C] showed an IC50 [7] of 0.04 µg/mL (≈ 0.029 µM).
